Assay [1] concerns Trypanosoma vivax. Briefly: Antitrypanosomal activity against bloodstream Trypanosoma vivax STIB 719/ ILRAD 560 infected in NMRI mouse assessed as reduction in parasitemia at 10 mg/kg, sc administered for 4 days. It counts as functional. Further details: scale not given: the % may be the effect or the level left.
The subject of assay [2] is Trypanosoma congolense. Briefly: Antitrypanosomal activity against bloodstream Trypanosoma congolense IL3000 infected in NMRI mouse assessed as reduction in parasitemia at 10 mg/kg, sc administered once daily for 4 days. It is filed as functional. Further details: scale not given: the % may be the effect or the level left.
The test system of assay [3] is Trypanosoma vivax. Briefly: Antitrypanosomal activity against bloodstream Trypanosoma vivax STIB 719/ ILRAD 560 infected in NMRI mouse assessed as reduction in parasitemia at 3 mg/kg, sc QD for 4 days and measured twice a week for 21 days. Further details: scale not given: the % may be the effect or the level left. Conditions: time 21 day.
In assay [4] the test system is Trypanosoma congolense. The assay can be described thus: Antitrypanosomal activity against bloodstream Trypanosoma congolense KONT 2/133 infected in Friesian-Holstein calf assessed as reduction in parasitemia at 5 mg/kg, sc BID and measured after 3 days. It is filed as functional, organism-based. Conditions: time 3.0 day.
For assay [5], the system named is Trypanosoma vivax. The assay can be described thus: Antitrypanosomal activity against bloodstream Trypanosoma vivax STIB 719/ ILRAD 560 infected in NMRI mouse assessed as reduction in parasitemia at 30 mg/kg, sc administered as single dose and measured twice a week for 21 days. It is filed as functional. Further details: scale not given: the % may be the effect or the level left. The following applies: time 21 day.

Assay [6] has as its system Trypanosoma brucei brucei. Briefly: Antitrypanosomal activity against bloodstream Trypanosoma brucei brucei infected in NMRI mouse assessed as parasite growth inhibition at 3 mg/kg, po BID for 4 days. It is filed as functional. Conditions: time 4 day. The arrangement: scale not given: the % may be the effect or the level left.
For assay [7], the system named is Trypanosoma vivax. The assay can be described thus: Antitrypanosomal activity against bloodstream Trypanosoma vivax STIB 719/ ILRAD 560 infected in NMRI mouse assessed as reduction in parasitemia at 10 mg/kg, sc BID for 4 days and measured twice a week for 21 days. The following applies: time 21 day. Further details: scale not given: the % may be the effect or the level left. It counts as functional.

The subject of assay [8] is Trypanosoma congolense. Briefly: Antitrypanosomal activity against bloodstream Trypanosoma congolense IL3000 infected in NMRI mouse assessed as reduction in parasitemia at 10 to 100 ng/ml administered via sc implanted ALZET osmotic pumps for 48 hrs. Conditions: dose 10-100 ng/ml. It is filed as functional, organism-based.
Assay [9] relates to Trypanosoma congolense. Briefly: Antitrypanosomal activity against bloodstream Trypanosoma congolense IL3000 infected in Fulani Zebu cattle assessed as reduction in parasitemia at 10 mg/kg, IM administered as single dose monitered for 100 days. It counts as functional, organism-based. The following applies: time 100.0 day. Put shortly: (§1)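 Female Fulani Zebu cattle infected with the named strain received 10 mg/kg of the free base by IM injection. The vehicle was Kolliphor EL, N-methyl pyrrolidone, 2-pyrrolidone and 11% water. Dosing was once or twice 15 h apart. Saline vehicle controls got 0.2 mL/kg twice, 15 h apart. Animals were followed for 100 days after treatment to score cure.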

The subject of assay [10] is Trypanosoma vivax. The assay can be described thus: Antitrypanosomal activity against bloodstream Trypanosoma vivax STIB 719/ ILRAD 560 infected in NMRI mouse assessed as reduction in parasitemia at 3 mg/kg, sc administered for 4 days. Further details: scale not given: the % may be the effect or the level left. Conditions: time 4 day. It counts as functional.
The test system of assay [11] is Trypanosoma vivax. The assay can be described thus: Antitrypanosomal activity against bloodstream Trypanosoma vivax STIB 719/ ILRAD 560 infected in Fulani Zebu cattle assessed as reduction in parasitemia at 10 mg/kg, IM administered twice daily and measured after 4 days. It counts as functional, organism-based. The following applies: time 4.0 day.
Assay [12] deals with Trypanosoma vivax. The assay can be described thus: Antitrypanosomal activity against bloodstream Trypanosoma vivax STIB 719/ ILRAD 560 infected in Fulani Zebu cattle assessed as reduction in parasitemia at 10 mg/kg, IM administered as single dose monitered for 100 days. It counts as functional, organism-based. The following applies: time 100.0 day. Put shortly:
as §1

For assay [13], the system named is Trypanosoma vivax. The assay can be described thus: Antitrypanosomal activity against bloodstream Trypanosoma vivax STIB 719/ ILRAD 560 infected in NMRI mouse assessed as reduction in parasitemia at 10 mg/kg, sc administered for 2 days. It is filed as functional. The arrangement: scale not given: the % may be the effect or the level left. The following applies: time 2 day.

In assay [14] the test system is Trypanosoma vivax. The assay can be described thus: Antitrypanosomal activity against bloodstream Trypanosoma vivax STIB 719/ ILRAD 560 infected in Fulani Zebu cattle assessed as reduction in parasitemia at 10 mg/kg, IM administered twice daily and measured after for 100 days. It is filed as functional, organism-based. Conditions: time 100.0 day. In short, it runs like this: as §1

Assay [15] relates to Trypanosoma congolense. The assay can be described thus: Antitrypanosomal activity against bloodstream Trypanosoma congolense IL3000 infected in NMRI mouse assessed as reduction in parasitemia at 3 mg/kg, sc administered for 4 days. It counts as functional. The arrangement: scale not given: the % may be the effect or the level left. Conditions: time 4 day.

The structures appear in SMILES notation. Active and inactive are the calls of the source. The rule behind the calls is not given here.

With `CC(C)CS(=O)(=O)N[C@H]1CC[C@H](Nc2nc(N)c(C(=O)c3c(F)cc(CN4CCCC4)cc3F)s2)CC1.Cl`, the Activity in assay [1] (time 4 day) is reported as 100%.
For the molecule `CNCc1cc(F)c(C(=O)c2sc(N[C@H]3CC[C@H](NS(=O)(=O)CC(C)C)CC3)nc2N)c(F)c1.Cl`, the Activity in assay [1] (time 4 day) and in [2] (time 4 day) was 100% throughout.
For `CC(C)CS(=O)(=O)N[C@H]1CC[C@H](Nc2nc(N)c(C(=O)c3c(F)cccc3F)s2)CC1`, the Activity in assay [3], in assay [5], in assay [6] and in assay [7] was 100% throughout. Moreover, the outcome in assay [4] was Active.
Regarding `CC(C)CS(=O)(=O)N[C@H]1CC[C@H](Nc2nc(N)c(C(=O)c3c(F)cc(CN4CCOCC4)cc3F)s2)CC1`, the result in assay [1] (time 4.0 day) and in [2] (time 4.0 day) was inactive.
`CC(C)CS(=O)(=O)N[C@H]1CC[C@H](Nc2nc(N)c(C(=O)c3c(F)cc(CN(C)C)cc3F)s2)CC1`: the result in assay [8] was Active. Moreover, the result in assay [9], in [11], in assay [12] and in [14] was inactive. Moreover, the Activity in [1] (time 4 day), in assay [2] (time 4 day), in assay [10] and in assay [13] was 100% in each case.
For the molecule `CC(C)CS(=O)(=O)N[C@H]1CC[C@H](Nc2nc(N)c(C(=O)c3c(Cl)cccc3Cl)s2)CC1`, the Activity in [15] and in assay [10] was 100% in each case.
For the molecule `CC(C)CS(=O)(=O)N[C@H]1CC[C@H](Nc2nc(N)c(C(=O)c3c(F)cc(CN4CCN(C)CC4)cc3F)s2)CC1`, the outcome in assay [1] (time 4.0 day) was inactive.

The values are drawn from ChEMBL document CHEMBL5046314, “Repositioning of a Diaminothiazole Series Confirmed to Target the Cyclin-Dependent Kinase CRK12 for Use in the Treatment of African Animal Trypanosomiasis” (J Med Chem, 2022).
